Bioassay records deposited in PubChem BioAssay by Johns Hopkins Ion Channel Center.
KCNK9 inh: blocks the human KCNK9 two-pore domain potassium channel; hit rate 1.2% among 310,000; B-score at 10 µM; HEK293 KCNK9, FluxOR thallium flux fluorescence; stronger effect = lower value; Q9NPC2;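 active = ratio B-score over 3 SD below the library mean, with starting fluorescence within 5 SD of its mean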;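 note: negative B-score means less thallium flux so channel inhibition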
Target sequence (Q9NPC2 whole entry, looked up, the tested form may be a part): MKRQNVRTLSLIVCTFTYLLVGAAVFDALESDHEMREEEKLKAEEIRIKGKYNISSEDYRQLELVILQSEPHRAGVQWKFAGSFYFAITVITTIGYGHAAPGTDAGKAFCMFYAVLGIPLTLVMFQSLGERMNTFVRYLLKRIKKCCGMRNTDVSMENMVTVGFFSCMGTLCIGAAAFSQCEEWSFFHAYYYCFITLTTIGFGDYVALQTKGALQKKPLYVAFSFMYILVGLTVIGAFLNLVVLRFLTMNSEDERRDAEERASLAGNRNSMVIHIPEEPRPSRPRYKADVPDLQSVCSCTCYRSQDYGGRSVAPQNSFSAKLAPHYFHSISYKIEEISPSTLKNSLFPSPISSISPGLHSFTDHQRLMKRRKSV
Kir21 block: blocks the mouse Kir2.1 inward-rectifier potassium channel. AID 1672. hit rate 0.85% among 310,000. HEK293-Kir2.1, FluxOR thallium flux fluorescence; stronger effect = lower value. P35561. B-score at 10 µM;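 active = fluorescence ratio B-score at or below minus 3 SD of library scores, with starting-brightness B-score within 2 SD, cut at about -4.2 in these data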;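 note: channel flux triggered by added potassium and thallium sulfate stimulus; B-score of peak minus minimum fluorescence over baseline after thallium stimulus; more negative B-score means stronger Kir2.1 block with less thallium influx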
hERG rescue: compounds protecting human hERG from proarrhythmic drug block; activation (rescue from dofetilide block), less the hit threshold, % at 10 µM; CHO-hERG, FluxOR thallium flux, dofetilide IC70 present; AID 1511; hit rate 0.51% among 310,000;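 active = activation above the mean of controls blocked by dofetilide plus 5 SD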;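 note: thallium influx through hERG after potassium depolarization seen as dye fluorescence rise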
KCNQ1 inh: blocks the human KCNQ1 potassium channel; B-score at 10 µM; AID 2642; hit rate 1.3% among 310,000; P51787; CHO-K1 KCNQ1, FluxOR thallium flux fluorescence; stronger effect = higher value;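 active = compounds whose thallium flux B-score, printed positive for inhibition, exceeds three library SD while starting fluorescence stays within three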;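 note: channel opened by potassium depolarization with thallium stimulus after 20 min compound exposure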
KCNQ1 pot: potentiates or activates the human KCNQ1 potassium channel. hit rate 0.35% among 310,000. AID 2648. CHO-K1 KCNQ1, thallium flux FluxOR fluorescence; stronger effect = higher value. B-score at 10 µM. P51787;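 active = fluorescence ratio B-score, a plate-corrected score, at least three library SD, with initial intensity B-score within 5 SD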
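assay system = KCNQ1-transfected CHO-K1 cells | medium = assay buffer with matched DMSO | probe or stimulus = depolarizing K+/Tl+ stimulus, K2SO4 and Tl2SO4 each 12.5 mM in 5x stock | dosing = single dose | incubation = dye 90 min, compound 20 min, room temperature | detection = kinetic FluxOR fluorescence, 10 s baseline plus 110 s post-stimulus | evaluation = ratio B score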
KCNK3 inh: human KCNK3 channel inhibition, primary screen | O14649 | CHO-KCNK3 thallium flux, FluxOR fluorescence; stronger effect = lower value | B-score at 10 µM | hit rate 0.84% among 340,000 | AID 602410;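 active = B-score under library mean minus 4 SD, starting fluorescence ratio at most library mean plus 5 SD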;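 note: more negative B-score means stronger inhibition of thallium flux through KCNK3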
KCNK9 block conf: human KCNK9 inhibitor confirmation; HEK293 KCNK9 cells, FluxOR thallium flux fluorescence; inhibition, % at 10 µM; AID 492992; shares compounds with KCNK9 inh; hit rate 43% among 4,900;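 active = thallium signal inhibited by more than 5 SD of the compound-free buffer control wells, on both duplicate plates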;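 note: 0% = assay buffer control wells without compound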
Kir2-1 spec: mouse Kir2.1 off-target activity of KCNK9 modulators; shares compounds with KCNK9 inh; Kir2.1 cells, FluxOR thallium flux fluorescence; inhibition, % at 10 µM; hit rate 4% among 4,900;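 active = thallium signal drop more than 5 SD beyond the mean of the no-compound control wells, seen in both duplicate plates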;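 note: signal is fluorescence rise after thallium addition divided by baseline fluorescence; plate controls were assay buffer only for no effect and full block by chlorpromazine control for full effect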
HEK293 Tl ctr: non-induced cell nonspecific activity of KCNK9 modulators; shares compounds with KCNK9 inh; non-induced KCNK9-HEK293, FluxOR thallium flux; inhibition, % at 10 µM; hit rate 40% among 4,900;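 active = thallium signal drop beyond 5 SD of the untreated control mean, on both duplicate plates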;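 note: plate controls were buffer only IC0 wells for no effect and SID17386958 at its maximal inhibitory level for full effect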
The depositor's hits bear a star; i = inactive; . = no result given. Rows were chosen to be rich in hits. Some 3.7% of all compounds tested hit in one or more screens of this group.

SMILES | KCNK9 inh | Kir21 block | hERG rescue | KCNQ1 inh | KCNQ1 pot | KCNK3 inh | KCNK9 block conf | Kir2-1 spec | HEK293 Tl ctr
COc1ccc(NCc2nc3ccccc3n2CCOc2ccc(C)cc2)cc1 | -10.7* | -0.86 | -0.4 | i | i | i | 69.5%* | 48.0%* | 51.5%*
Cc1ccc(S(=O)(=O)N2CCOCC2)cc1C(=O)O | i | -0.06 | -7.4 | i | i | i | . | . | .
CC1CC(C)CN(C(=O)CSc2ncnc3sccc23)C1 (stereo unspecified) | . | . | . | . | . | i | . | . | .
CCOc1[nH]n(-c2ccccc2)c(=O)c1C=Nc1ccc(OC)cc1 | i | -1.39 | -9.6 | i | i | i | . | . | .
COC(=O)c1c(C)c2c(C)cc3ccccn3c-2c1C(=O)OC | i | -0.24 | -5.8 | i | i | i | . | . | .
Cc1nc2nc(SCc3ccc([N+](=O)[O-])cc3)[nH]c2cc1Br | i | 1.74 | -2.7 | i | i | i | . | . | .
CCCc1cc(=O)oc2cc(C)cc(OCC(=O)Nc3ccc(S(N)(=O)=O)cc3)c12 | i | 0.09 | -4.1 | i | i | i | . | . | .
CCOC(=O)C1(CCCc2ccccc2)CCN(C2CCSCC2)CC1 | i | -1.83 | -12.9 | i | i | i | i | i | i
C(=C\c1ccccc1)/CN1CCN(Cc2ccc3c(c2)OCO3)CC1 | i | -0.62 | -3.5 | i | i | i | . | . | .
CC(=O)c1ccc(OCc2cc(C(=O)N3CCC(c4ccncc4)CC3)no2)cc1 | i | -1.13 | -15.5 | i | i | i | . | . | .
Cc1ccc(OCCn2c(=S)[nH]c3ccccc32)c(C(C)C)c1 | i | -1.81 | -9.8 | i | i | i | i | 41.5%* | i
CCc1ccccc1NC(=O)CSc1nnc(C2CC2)n1CC1CCCO1 (stereo unspecified) | i | 2.05 | -7.1 | i | i | i | . | . | .
O=[N+]([O-])c1ccccc1/C=C/CN1CCN(Cc2ccc3c(c2)OCO3)CC1 | i | 1.59 | -7.5 | i | i | i | i | i | i
Cc1ccc(SCCN2CCN(Cc3ccccc3)CC2)cc1 | i | -4.35 | -8.5 | i | i | i | i | i | i
Cc1ccc(C)c(N2CCN(C(=O)C3CCCCN3S(=O)(=O)c3ccc(F)cc3)CC2)c1 (stereo unspecified) | -18.9* | -0.1 | -6.0 | i | i | i | 29.5%* | i | 30.0%*
Cc1ccc(CC(=O)NC(C)CCc2ccccc2)cc1 (stereo unspecified) | i | -0.79 | -1.6 | i | i | i | . | . | .
O=C(CNC1CCCCCC1)Nc1ccc(N2CCCC2)cc1 | i | -0.31 | -10.9 | i | i | . | . | . | .
CC(C(=O)N1CCCCCC1)c1ccc([N+](=O)[O-])cc1 (stereo unspecified) | i | -0.44 | -8.2 | i | i | i | . | . | .
COc1ccc2c(c1)-c1nc(NC(=O)c3ccco3)sc1CC2 | -11.1* | 0.71 | -8.2 | i | i | i | 47.5%* | i | i
CC(C)Oc1ccc(Nc2ncnc3ccccc23)cc1 | i | -1.43 | -8.9 | i | i | i | . | . | .
CCOC(=O)c1c(NC(=O)CSc2nnc(C)c(=O)[nH]2)sc2c1CCCC2 | i | 0.14 | -8.4 | i | i | i | . | . | .
COc1ccc(N2CCN(C(=O)c3ccc(F)cc3)CC2)c([N+](=O)[O-])c1 | i | -0.05 | -9.5 | i | i | i | . | . | .
O=[N+]([O-])c1cccc(S(=O)(=O)NCC2CC3CCC2C3)c1 (stereo unspecified) | i | 0.1 | -5.2 | i | i | i | . | . | .
O=S(=O)(Nc1c(S(=O)(=O)c2ccccc2)c2nc3ccccc3nc2n1C1CCCCC1)c1ccccc1 | i | -5.13* | -16.9 | i | i | i | i | i | i
CC(C)OC(=O)CC(=O)CSc1nc2c(c(-c3cccs3)c1C#N)CCC2 | i | 1.06 | -6.1 | i | i | i | . | . | .
SMILES | KCNK9 inh | Kir21 block | hERG rescue | KCNQ1 inh | KCNQ1 pot | KCNK3 inh | KCNK9 block conf | Kir2-1 spec | HEK293 Tl ctr
Nc1nc(-c2cccs2)c(CC(=O)O)s1 | i | -0.53 | -7.8 | i | i | i | . | . | .
CN(CCCCOc1ccc(F)cc1)Cc1ccccc1 | i | -0.01 | -2.6 | i | i | i | . | . | .
O=C(/C=C/c1cccc([N+](=O)[O-])c1)NCCSCc1ccc(Cl)cc1 | -8.95* | -0.87 | -11.8 | i | i | i | 54.5%* | i | 32.5%*
COc1ccc(Cn2nc(C)n(N(C)c3ncc(C(F)(F)F)cc3Cl)c2=O)cc1 | i | -0.52 | -4.5 | i | i | i | i | i | i
Cc1ccc(S(=O)(=O)N2CCN(c3ncnc4scc(-c5ccccc5)c34)CC2)cc1 | . | . | . | . | . | i | . | . | .
CC(C)CC1Nc2ncnc(N3CCCCC3)c2N(Cc2ccccc2)C1=O (stereo unspecified) | -9.12* | -2.1 | -9.3 | i | i | i | 39.0%* | i | 38.0%*
COc1ccc(C(=O)Nc2cc(OCc3ccccc3)c(Cl)cc2Cl)cc1 | -15.9* | 0.34 | -15.6 | i | i | i | 58.5%* | i | i
CCCC1CCC(=C(C#N)C(N)=O)CC1 (stereo unspecified) | -8.78* | 0.94 | -7.3 | i | i | i | i | i | i
CC(C)CCNC(=O)c1onc(CSc2ccc(F)cc2)c1C(=O)NCCC(C)C | i | -0.69 | -2.5 | 7* | i | i | i | i | i
O=S1(=O)CCOC[C@H](Cc2ccccc2)N1Cc1ccccc1F | i | -3.13 | -2.1 | i | i | i | . | . | .
CC(C)(C)OC(=O)N1CCC[C@H]1C(=O)N/N=C/c1cccc2nccnc12 | i | -0.79 | -5.3 | i | i | i | . | . | .
CCN1C[C@@H]2[C@@H]3C(=O)N(Cc4ccccc4)C(=O)[C@@H]3[C@](CC)(C1=O)N2C(=O)c1ccc(C(C)(C)C)cc1 | . | . | . | . | . | i | . | . | .
CC(C)NC(=S)N/N=C1\CCCCc2ccccc21 | i | -2.19 | -0.2 | i | i | i | . | . | .
